Reference: ChEMBL document CHEMBL1144702, “Synthesis and structure-activity relationship studies on tryprostatin A, an inhibitor of breast cancer resistance protein” (Bioorg Med Chem, 2008)
Activity calls are given as the source filed them. The calls are words filed in the database; no cut-off is given here.

Tests used:
[1] = Cell cycle arrest in mouse tsFT210 cells assessed as accumulation at M phase at 100 uM after 18 hrs by flow cytometry; format: functional, cell-based
Method in brief: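 Synchronous-culture assay: tsFT210 cells seeded at 1x10^5 cells/mL, preincubated 1 h at 32 °C, then incubated with compound 18 h at 32 °C; morphology checked by microscopy; DNA content by flow cytometry after staining with 50 μg/mL propidium iodide, 0.1% sodium citrate, 0.2% NP-40; nuclei/chromosomes stained with Hoechst 33258 after KCl swelling and Carnoy fixation.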

[2] = Antiproliferative activity against mouse tsFT210 cells after 48 hrs by WST-8 assay; format: functional, cell-based; conditions: tsFT210, 48 h
Method in brief: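 tsFT210 cells (temperature-sensitive cdc2 mutant from mouse mammary carcinoma FM3A), kept in RPMI 1640 with 10% fetal calf serum at 32 °C; exponentially growing cells exposed to compound at 32 °C for 48 h, then WST-8 added for 4 h at 37 °C; absorbance at 450 nm read to estimate cell number; IC50 reported.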

PC-3 [3] = test: Cytotoxicity against human PC3 cells after 72 hrs by Cell Titer 96 Aqueous Non-Radioactive assay; format: functional; conditions: PC-3, 72 h
Method in brief: (§1)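 MCF7, NCI-H520 and PC-3 cells in RPMI-1640 + 10% FBS, 2 mM L-glutamine, 0.1 mM non-essential amino acids; 1 × 10^4 cells/well, 24 h at 37 °C, then drug in DMSO or EtOH (<1%) for 72 h. Cells under 50% survival at 100 μM retested over further concentrations for GI50. MTS/PMS read at 490 nm, blank subtracted, versus vehicle wells; quadruplicate or more.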

[4] = Cytotoxicity against human H520 cells after 72 hrs by Cell Titer 96 Aqueous Non-Radioactive assay; format: functional; conditions: NCI-H520, 72 h; method in brief: as §1
MCF7 [5] = test: Cytotoxicity against human MCF7 cells after 72 hrs by Cell Titer 96 Aqueous Non-Radioactive assay; format: functional; conditions: MCF7, 72 h; method in brief: as §1
RPMI-8226 = test: Cytotoxicity against human RPMI8226 cells; format: functional
COLO 205 = test: Cytotoxicity against human COLO205 cells; format: functional
HT-29 = test: Cytotoxicity against human HT29 cells; format: functional
CCRF-CEM = test: Cytotoxicity against human CCRF-CEM cells; format: functional
MCF7 [6] = test: Cytotoxicity against human MCF7 cells at 100 uM after 72 hrs by Cell Titer 96 Aqueous Non-Radioactive assay; format: functional; conditions: MCF7, 72 h, read-out: Inhibition
Method in brief: (§2)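 MCF7, NCI-H520 or PC-3 cells (RPMI-1640, 10% FBS) plated 1 × 10^4/well, 24 h at 37 °C, exposed 72 h to drug at 10 or 100 μM in DMSO or EtOH vehicle (controls usually 0.2%). Survival by MTS/PMS formazan absorbance at 490 nm, plate blank subtracted, as percent of vehicle wells; quadruplicate; etoposide or m-AMSA positive controls.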

IGROV-1 = test: Cytotoxicity against human IGROV1 cells; format: functional
SR = test: Cytotoxicity against human SR cells; format: functional
MCF7 [7] = test: Cytotoxicity against human MCF7 cells at 10 uM after 72 hrs by Cell Titer 96 Aqueous Non-Radioactive assay; format: functional; conditions: MCF7, 72 h, read-out: Inhibition; method in brief: as §2
[8] = Cytotoxicity against human H520 cells at 10 uM after 72 hrs by Cell Titer 96 Aqueous Non-Radioactive assay; format: functional; conditions: NCI-H520, 72 h, read-out: Inhibition; method in brief: as §2
MOLT-4 = test: Cytotoxicity against human MOLT4 cells; format: functional
[9] = Cytotoxicity against human H520 cells at 100 uM after 72 hrs by Cell Titer 96 Aqueous Non-Radioactive assay; format: functional; conditions: NCI-H520, 72 h, read-out: Inhibition; method in brief: as §2
EKVX = test: Cytotoxicity against human EKVX cells; format: functional
[10] = Inhibition of tubulin polymerization in presence of microtubule-associated proteins at 60 uM
Method in brief: (§3)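 Tubulin containing MAPs in PME buffer (100 mM PIPES pH 6.9, 2 mM EGTA, 1 mM MgSO4) with GTP and drug in DMSO, tubulin added last; 37 °C, absorbance change at 351 nm over 10 min. Drug concentration varied across runs for delta absorbance versus concentration curves; colchicine standard curves made for each tubulin batch.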

OVCAR-3 = test: Cytotoxicity against human OVCAR-3 cells; format: functional
K562 = test: Cytotoxicity against human K562 cells; format: functional
UO-31 = test: Cytotoxicity against human UO31 cells; format: functional
HOP-92 = test: Cytotoxicity against human HOP92 cells; format: functional
PC-3 [11] = test: Cytotoxicity against human PC3 cells at 10 uM after 72 hrs by Cell Titer 96 Aqueous Non-Radioactive assay; format: functional; conditions: PC-3, 72 h, read-out: Inhibition; method in brief: as §2
BT-549 = test: Cytotoxicity against human BT549 cells; format: functional
LOX IMVI = test: Cytotoxicity against human LOX IMVI cells; format: functional
DU-145 = test: Cytotoxicity against human DU145 cells; format: functional
[12] = Cytotoxicity against human HL60 (TB) cells; format: functional; conditions: HL-60
PC-3 [13] = test: Cytotoxicity against human PC3 cells at 100 uM after 72 hrs by Cell Titer 96 Aqueous Non-Radioactive assay; format: functional; conditions: PC-3, 72 h, read-out: Inhibition; method in brief: as §2
[14] = Cytotoxicity against human […]; format: functional
[15] = Inhibition of tubulin polymerization in presence of microtubule-associated proteins; method in brief: as §3
[16] = Cell cycle arrest in mouse tsFT210 cells assessed as accumulation at M phase at 30 uM after 18 hrs by flow cytometry; format: functional, cell-based
Method in brief: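 Murine temperature-sensitive cdc2 mutant tsFT210 cells (from FM3A), kept in RPMI 1640 + 10% FCS at permissive 32 °C; seeded 1x10^5 cells/mL, preincubated 1 h at 32 °C, compound added, 18 h at 32 °C. Microscopy, then propidium iodide (50 μg/mL, 0.1% sodium citrate, 0.2% NP-40) flow cytometry for DNA content; Carnoy-fixed nuclei stained with Hoechst 33258.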

[17] = molecular target: DNA topoisomerase 2-alpha (Homo sapiens) (UniProt P11388); test: Inhibition of topoisomerase 2 assessed as relaxation of supercoiled DNA at 100 uM
DNA topoisomerase 2-alpha (Homo sapiens), sequence (P11388 whole entry): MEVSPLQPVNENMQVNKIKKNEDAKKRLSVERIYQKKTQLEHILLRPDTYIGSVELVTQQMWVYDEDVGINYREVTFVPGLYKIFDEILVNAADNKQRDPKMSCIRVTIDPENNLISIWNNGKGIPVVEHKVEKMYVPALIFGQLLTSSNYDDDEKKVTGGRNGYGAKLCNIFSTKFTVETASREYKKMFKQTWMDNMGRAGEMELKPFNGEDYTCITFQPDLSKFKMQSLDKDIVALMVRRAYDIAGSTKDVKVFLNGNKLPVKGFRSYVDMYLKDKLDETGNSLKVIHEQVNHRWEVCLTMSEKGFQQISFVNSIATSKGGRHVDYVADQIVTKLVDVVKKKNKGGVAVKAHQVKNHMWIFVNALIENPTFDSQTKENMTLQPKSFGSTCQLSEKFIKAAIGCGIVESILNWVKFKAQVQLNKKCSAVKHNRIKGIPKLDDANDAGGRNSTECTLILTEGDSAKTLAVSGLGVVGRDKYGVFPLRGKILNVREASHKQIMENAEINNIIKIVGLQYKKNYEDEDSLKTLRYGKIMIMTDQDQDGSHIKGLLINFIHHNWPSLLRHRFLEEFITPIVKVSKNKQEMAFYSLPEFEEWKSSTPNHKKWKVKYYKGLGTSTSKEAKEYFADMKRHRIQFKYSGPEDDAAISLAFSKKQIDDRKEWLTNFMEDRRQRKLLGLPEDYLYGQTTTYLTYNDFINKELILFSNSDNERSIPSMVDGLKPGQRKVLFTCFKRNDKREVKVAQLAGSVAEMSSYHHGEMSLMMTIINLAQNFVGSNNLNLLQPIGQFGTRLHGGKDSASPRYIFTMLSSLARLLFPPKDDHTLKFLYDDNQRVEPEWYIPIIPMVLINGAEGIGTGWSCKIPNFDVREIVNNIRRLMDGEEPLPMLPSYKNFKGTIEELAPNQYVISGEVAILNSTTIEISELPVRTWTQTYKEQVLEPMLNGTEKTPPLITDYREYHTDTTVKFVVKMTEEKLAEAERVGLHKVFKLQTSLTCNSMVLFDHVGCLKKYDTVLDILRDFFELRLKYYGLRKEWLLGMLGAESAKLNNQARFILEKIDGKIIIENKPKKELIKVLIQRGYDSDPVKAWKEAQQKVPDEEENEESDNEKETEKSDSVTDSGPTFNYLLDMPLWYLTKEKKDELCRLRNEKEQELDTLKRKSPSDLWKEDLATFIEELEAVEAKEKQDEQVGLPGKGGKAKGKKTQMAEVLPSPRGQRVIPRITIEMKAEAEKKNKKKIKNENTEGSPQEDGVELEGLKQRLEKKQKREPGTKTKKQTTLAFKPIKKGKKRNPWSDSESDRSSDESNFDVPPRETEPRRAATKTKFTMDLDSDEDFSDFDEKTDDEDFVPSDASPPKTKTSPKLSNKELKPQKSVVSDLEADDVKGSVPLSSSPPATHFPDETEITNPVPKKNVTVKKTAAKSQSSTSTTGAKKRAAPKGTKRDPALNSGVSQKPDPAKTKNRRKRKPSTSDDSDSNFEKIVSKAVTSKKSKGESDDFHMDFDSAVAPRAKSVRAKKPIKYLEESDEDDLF

Row | SMILES | GI50 (PC-3 [3]) [µM] | GI50 (MCF7 [5]) [µM] | GI50 (RPMI-8226) [µM] | GI50 (COLO 205) [µM] | GI50 (CCRF-CEM) [µM] | cell survival (% of vehicle control) at 100 µM (MCF7 [6]) [%] | GI50 (IGROV-1) [µM] | GI50 (SR) [µM] | cell survival (% of vehicle control) at 10 µM (MCF7 [7]) [%] | percent cell survival relative to vehicle at 10 µM [8] [%] | cell survival (% of vehicle control) at 100 µM [9] [%] | GI50 (EKVX) [µM] | GI50 (OVCAR-3) [µM] | GI50 (K562) [µM] | GI50 (UO-31) [µM] | percent cell survival relative to vehicle control at 10 µM (PC-3 [11]) [%] | GI50 (BT-549) [µM] | GI50 (LOX IMVI) [µM] | GI50 (DU-145) [µM] | GI50 [12] [µM] | further results
1 | COc1ccc2c(C[C@@H]3NC(=O)[C@H](Cc4ccccc4)NC3=O)c[nH]c2c1 | – | – | – | – | – | – | – | – | – | – | – | – | – | – | – | – | – | – | – | – | Activity [1]: Active; IC50 [2]: 100 µM
2 | COc1cc([C@@H]2c3cc4c(cc3[C@@H](O[C@@H]3O[C@@H]5CO[C@@H](C)O[C@H]5[C@H](O)[C@H]3O)[C@H]3COC(=O)[C@H]23)OCO4)cc(OC)c1O [ETOPOSIDE] | 11.1 | 55.6 | – | – | – | – | – | – | – | – | – | – | – | – | – | – | – | – | – | – | GI50 [4]: 8.7 µM
3 | CC(C)=CCc1[nH]c2ccccc2c1C[C@@H]1NC(=O)[C@H]2CCCN2C1=O | – | – | 5.54 | 17.7 | 3.22 | 0 | 11.5 | 9.46 | 73.6 | 88.3 | 0.1 | 6.9 | 9.69 | 20.1 | 14.7 | 59.3 | 13.2 | 9.23 | 14 | 22.4 | GI50 (HT-29): 5.25 µM; GI50 (MOLT-4): 5.96 µM; inhibition [10]: < 2%; GI50 (HOP-92): 1.7 µM; GI50 [4]: 11.9 µM; percent cell survival at 100 µM (PC-3 [13]): 0.2%; GI50 [14]: 14.9 µM
4 | COc1ccc2c(C[C@@H]3NC(=O)[C@@H]4CCCN4C3=O)c(CC=C(C)C)[nH]c2c1 [TRYPROSTATIN A] | 94 | > 100 | 37.1 | > 100 | > 100 | 95 | 90.5 | 5.68 | > 100 | 80.1 | 79.4 | > 100 | > 100 | 2.73 | > 100 | 99.2 | 79.7 | > 100 | > 100 | 11.3 | IC50 [15]: 250 µM; GI50 (HOP-92): 21.2 µM; Activity [16]: Active; IC50 [2]: 68 µM; percent cell survival at 100 µM (PC-3 [13]): 95.6%; GI50 [14]: > 100 µM
5 | CC(C)=CCc1[nH]c2ccccc2c1C[C@H]1NC(=O)[C@H]2CCCN2C1=O | 21.2 | 40 | 12.9 | 21.2 | 25.1 | > 100 | 16 | 12.1 | > 100 | > 100 | 99.8 | 39.4 | 38.2 | 25.8 | 12.6 | 95.8 | 7.21 | > 50 | > 50 | 29 | GI50 (HT-29): 37.5 µM; Activity [17]: inactive; GI50 (MOLT-4): 21 µM; IC50 [15]: > 700 µM; percent cell survival at 100 µM (PC-3 [13]): 78.9%; GI50 [14]: 11.9 µM
